Assay outcomes: PubChem, The Scripps Research Institute Molecular Screening Center
OX1R antag-1: human HCRTR1 antagonism; inhibition, % at 5 µM; 330,000 tested, 0.43% active; O43613; CHO/OX1R cells, Fluo-8 calcium fluorescence, orexin A; AID 434989;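 active means inhibition above its plate's threshold, mean inhibition of all tested compounds on the plate plus 3 SD, cut at about 37% in these data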;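 further: 0% = orexin A challenge wells and 100% = SB-334867-A antagonist wells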
OX1R antag-2: blocks the human orexin 1 receptor; 330,000 tested, 1.8% active; inhibition, % at 6.6 µM; O43613; OX1R-expressing cells, FRET antagonist read-out; in the data active means inhibition mostly above about 38%, no sharp cut-off; inactive means mostly below about 40%;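 further: 0% = agonist challenge alone and 100% = reference antagonist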
TAAR1 ag: agonists of human TAAR1. Q96RJ0. CHO RD-HGA16 TAAR1, Fluo-8 calcium fluorescence; vehicle wells 0%, saturating PEA agonist 100%. activation, % at 3 µM. 360,000 tested, 0.99% active;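 active means activation above the mean activation of all test compounds in the run plus 3 SD, cut at about 38% in these data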
Target sequence (Q96RJ0 whole entry, looked up): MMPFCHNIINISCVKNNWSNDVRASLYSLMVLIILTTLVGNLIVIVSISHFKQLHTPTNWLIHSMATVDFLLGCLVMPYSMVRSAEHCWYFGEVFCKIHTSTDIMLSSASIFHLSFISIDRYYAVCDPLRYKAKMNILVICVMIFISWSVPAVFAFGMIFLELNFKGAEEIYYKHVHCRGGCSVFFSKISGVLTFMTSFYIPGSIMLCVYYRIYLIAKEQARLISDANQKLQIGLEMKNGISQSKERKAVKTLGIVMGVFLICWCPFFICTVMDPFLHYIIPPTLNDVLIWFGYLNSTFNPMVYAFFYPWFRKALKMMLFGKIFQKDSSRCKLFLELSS
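Signal – calcium-sensitive Fluo-8 signal, excitation 470-495, emission 515-575 nm · System – RD-HGA16 (CHO) cells co-expressing Gα16 and hTAAR1 · Incubation – 17-24 h seeding, 75 min 37 °C dye, 30 min RT · Compound dosing – 3 µM single concentration · Repeats – no replicates (n 1)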
CHO parental Ca: signal in parental CHO cells, OX1R antagonist counter-screen. parental CHO-K1, ATP-induced calcium, Fluo-8 fluorescence. inhibition, % at 5.6 µM. 330,000 tested, 0.63% active. AID 463079;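 active means inhibition above that plate's mean sample inhibition plus 3 SD, cut at about 26% in these data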;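 further: 0% = ATP-challenged DMSO wells and 100% = DMSO wells without ATP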
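Assay system – parental CHO cells · Reagent – ATP stimulus · Detection – intracellular calcium via Fluo-8 no-wash fluorescent dye · Evaluation – percent inhibition of ATP-evoked calcium rise, normalized to controls · Controls – ATP wells versus no-ATP DMSO wells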
TAAR1 antag: human TAAR1 antagonism | Q96RJ0 | CHO RD-HGA16 TAAR1, Fluo-8 calcium fluorescence, antagonist | inhibition, % at 3 µM | 360,000 tested, 1.5% active | AID 624466;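 active means inhibition above a per-plate cutoff, the mean inhibition of test compounds on that plate plus 3 SD, cut at about 49% in these data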;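 further: 0% = DMSO plus EC80 beta-PEA response and 100% = DMSO alone without agonist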
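Test system: RD-HGA16 CHO cells with stable hTAAR1 and Gα16 / Probe or stimulus: EC80 β-phenethylamine stimulus / Times: seeding 17-24 h prior, 75-min 37 °C, 30-min RT dye loading / Detection: Fluo-8 calcium-sensitive fluorescence / Read-out basis: % inhibition scaled between DMSO and EC80 PEA controls / Repeats: singlicate, one well per test compound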
GPR7 antag: antagonists of human GPR7 (neuropeptides B/W receptor 1); P48145; GPR7-expressing cells, fluorescence antagonist assay; inhibition, % at 4.4 µM; 290,000 tested, 1.1% active; AID 1861; in the data active means inhibition above about 16%, passing the limit was not always enough;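 further: cells stimulated with the agonist NPW; 0% = agonist with vehicle and 100% = vehicle without agonist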
Target sequence (P48145 whole entry, looked up): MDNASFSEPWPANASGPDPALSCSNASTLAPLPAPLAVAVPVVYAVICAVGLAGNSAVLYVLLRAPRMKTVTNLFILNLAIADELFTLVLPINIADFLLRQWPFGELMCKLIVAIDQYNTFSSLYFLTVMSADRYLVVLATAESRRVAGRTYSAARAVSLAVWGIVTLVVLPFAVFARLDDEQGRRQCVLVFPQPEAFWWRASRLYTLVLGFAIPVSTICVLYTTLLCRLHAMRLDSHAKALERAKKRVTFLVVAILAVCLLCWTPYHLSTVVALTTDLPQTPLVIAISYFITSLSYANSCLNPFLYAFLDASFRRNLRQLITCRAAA
GPR7 antag conf: confirmation of human GPR7 antagonists. GPR7-expressing cells, calcium fluorescence antagonist mode. inhibition, % at 4.4 µM. shares compounds with GPR7 antag. 2,400 tested, 52% active; in the data active means inhibition above about 24%;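 further: stimulated with the GPR7 agonist NPW; 0% = agonist plus vehicle and 100% = vehicle alone without agonist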
MCHR1 antagonist: counter-screen for GPR7 antagonists: antagonists of human MCHR1 | shares compounds with GPR7 antag | MCHR1-expressing cells, fluorescence antagonist assay | inhibition, % at 4.4 µM | 2,400 tested, 62% active; in the data active means inhibition above about 22%;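 further: 0% = vehicle with agonist and 100% = vehicle without agonist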
* = called active by the depositor; nt = no result shown. A selection: hits, their analogues and other compounds. The true share with any hit is near 4.5%.

SMILES	OX1R antag-1	OX1R antag-2	TAAR1 ag	CHO parental Ca	TAAR1 antag	GPR7 antag	GPR7 antag conf	MCHR1 antagonist
COc1ccccc1NC(=O)N(C)C[C@H]1OCc2cnnn2CCCC(=O)N([C@H](C)CO)C[C@@H]1C	nt	nt	0	nt	0	nt	nt	nt
CCn1nnc(NC(=O)c2ccc([N+](=O)[O-])o2)n1	-3	69*	4	-4	-23	-9	nt	nt
O=C(NC1CCCC1)C(c1ccccc1)N(Cc1ccco1)C(=O)Cc1cccs1 (configuration not stated)	-14	33	2	-23	25	42*	35*	21
CCCN1CCC(=NNc2ccc(S(=O)(=O)N(CC)CC)cc2[N+](=O)[O-])CC1	-14	27	1	3	-12	-14	nt	nt
CCC1(C)Cc2c(sc3nc(SC)nc(NCCN(C)C)c23)CO1 (configuration not stated)	4	8	7	-10	2	26*	9	14
COc1cccc(NC(=O)CN2CCN(S(=O)(=O)c3ccc(C(C)C)cc3)CC2)c1	-25	13	4	-15	10	35*	38*	29*
O=C(/C=C/[C@H]1O[C@@H](n2ccc(=O)[nH]c2=O)[C@H](O)[C@@H]1O)NCc1cccnc1	nt	nt	2	nt	7	nt	nt	nt
CNc1ccccc1C(=O)OCC(=O)c1ccc(F)cc1	-27	2	-1	-20	17	23*	7	16
O=C(c1ccc(Cl)cc1)C(CN1CCCC1)c1ccccc1 (configuration not stated)	-11	0	8	9	17	74*	46*	87*
COc1cc(/C=C/C(=O)NC(=O)c2ccccc2O)ccc1O	-16	67*	2	-15	-36	-25	nt	nt
Cc1ccc([C@H]2N[C@]3(CCCN(Cc4ccccc4)C3=O)[C@H]3C(=O)N(C)C(=O)[C@@H]23)cc1	nt	nt	1	nt	-2	nt	nt	nt
O=C1COC(c2ccccc2O)=NN1CCCl	nt	nt	-1	nt	3	nt	nt	nt
COC(=O)[C@@H](Cc1ccccc1)NC(=O)[C@H]1O[C@@H](n2cnc3c(=O)[nH]c(N)nc32)[C@H](O)[C@@H]1O	nt	nt	1	nt	4	nt	nt	nt
COc1ccc(/C=C2\SC(N3CCCCC3)=NC2=O)cc1	-20	23	2	-26	-2	22	nt	nt
CCOc1ccc(-c2cc(NC(=O)c3c(F)cccc3F)c(C(=O)O)s2)cc1	nt	nt	4	nt	25	51*	26*	28*
Cc1ccc(-c2nc(NCc3ccco3)c3ccccc3n2)cc1	-19	17	8	-7	-14	-5	nt	nt
COCCNC(=O)C1(C)CCCN(C(=O)c2ccc(C(=O)OC)cc2)C1 (configuration not stated)	nt	nt	1	nt	0	nt	nt	nt
COc1ccc(C(=O)Nc2nnc(S(=O)(=O)N(C)Cc3ccccc3)s2)cc1	-6	16	1	-1	-10	41*	22	31*
Cc1ccc(-c2nc3c4ccccc4ccn3c2Cc2ccsc2)cc1	nt	nt	0	nt	-10	nt	nt	nt
CC1Sc2ccc(S(=O)(=O)N3CCN(c4ccccc4)CC3)cc2NC1=O (configuration not stated)	-28	7	6	10	5	39*	18	26*
Cc1cc2nc3c(=O)[nH]c(=O)[nH]c3nc2c([N+](=O)[O-])c1N	nt	nt	13	nt	8	25*	13	4
O=C(Nc1ccccc1)c1ccc(CN2CCc3ccccc3C2)cc1	-17	18	0	-1	16	0	nt	nt
O=S(=O)(/N=C(\c1ccccc1)N1CCOCC1)c1ccc(Cl)cc1	3	6	1	-5	16	12	nt	nt
CN(c1ccc(C(=O)N2CCN(Cc3ccccc3)CC2)cc1)S(=O)(=O)c1ccc(Cl)cc1	-7	18	-1	-1	14	32*	20	33*
Cc1ccc(S(=O)(=O)NCc2ccc(C(=O)N3CCN(c4ccc([N+](=O)[O-])cc4)CC3)cc2)cc1	-12	0	-1	23	-31	41*	26*	67*
SMILES	OX1R antag-1	OX1R antag-2	TAAR1 ag	CHO parental Ca	TAAR1 antag	GPR7 antag	GPR7 antag conf	MCHR1 antagonist
Fc1ccc(CNCCC(Cc2ccccc2)c2ccco2)cc1 (configuration not stated)	-2	-3	11	-9	-9	29*	44*	40*
O=C(CN1CCN(S(=O)(=O)c2ccc(Br)cc2)CC1)Nc1ccc(F)cc1	-12	28	7	22	-1	30*	39*	26*
COc1ccc2oc(C(=O)NC3CCCCC3)c(C)c2c1	-4	34	3	-3	-30	29*	20	30*
CC(C)C[C@@H](NC(=O)OC(C)(C)C)C(=O)N1O[C@]23C=C[C@]14C[C@@H](O)CC[C@]4(C)C2CC[C@]1(C)[C@@H]([C@H](C)/C=C/[C@H](C)C(C)C)CC[C@H]13 (some centres not stated)	nt	nt	0	nt	-15	nt	nt	nt
O=C(COC(=O)c1cc([N+](=O)[O-])ccc1N1CCOCC1)Nc1cccc(F)c1	5	71*	7	4	0	35*	7	24*
CCc1nc2c(OCC3CCCCC3)cccn2c1N(C=O)Cc1ccc(OC)cc1	nt	nt	-1	nt	-41	nt	nt	nt
COc1ccc(NC(=O)OC[C@@H]2CSCCS(=O)(=O)N2)cc1	nt	nt	2	nt	4	nt	nt	nt
CCNC(=O)N1CCN(c2ccc(N3CCN(Cc4ccccc4)[C@@H](C)C3)c(C)c2)[C@H](C)C1	nt	nt	4	nt	17	nt	nt	nt
CCCOc1ccc(-c2csc3nc[nH]c(=O)c23)cc1	-9	11	0	1	4	13	nt	nt
Cc1ccc(NS(=O)(=O)c2ccc(C(=O)N3CCCCCCC3)cc2)cc1	-7	21	54*	-1	18	26*	29*	28*
COC(=O)[C@H](N[C@H](/C=C/c1ccccc1)[C@@H](O)Cc1ccccc1)c1ccccc1	nt	nt	-1	nt	-3	nt	nt	nt
CCn1c(NC(=O)c2ccc(C)cc2)c2ccccc2nc1=O	-31	4	1	-11	13	32*	-6	-10
c1cncc(-c2nc(NCC3CCCO3)c3ccccc3n2)c1 (configuration not stated)	-16	31	nt	-4	nt	5	nt	nt
CCOC(=O)C1(C)CCCCCN1C(=O)c1ccccc1F (configuration not stated)	nt	nt	0	nt	5	nt	nt	nt
